In ChEMBL document CHEMBL1133934, “Metabolic stabilization of benzylidene ketal M(2) muscarinic receptor antagonists via halonaphthoic acid substitution” (Bioorg Med Chem Lett, 2001):

How the values were obtained:
[1] = Pharmacokinetic property at the dose of 10 mg/kg (20% HPbetaCD) concentration in rat (0 to 6 hr) p.o.; conditions: in vivo, po
[2] = system: Rattus norvegicus; assay: Percent of Acetylcholine (ACh) released above baseline in rat striatum at the dose of 10 mg/kg p.o. (0-2h); assay type: functional; conditions: route oral
Procedure, shortened: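 Rats dosed orally at 10 mg/kg in 20% HPβCD; microdialysis of striatum measuring ACh release over the 2 h experiment. Stimulation judged against pre-injection baseline, significance p < 0.05 by Duncan's multiple range statistic.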

[3] = biological target: T1, Muscarinic acetylcholine receptor M2 (Homo sapiens, UniProt P08172); assay: Antagonistic activity against muscarinic acetylcholine receptor M2; assay type: functional
T1 sequence (P08172 whole entry): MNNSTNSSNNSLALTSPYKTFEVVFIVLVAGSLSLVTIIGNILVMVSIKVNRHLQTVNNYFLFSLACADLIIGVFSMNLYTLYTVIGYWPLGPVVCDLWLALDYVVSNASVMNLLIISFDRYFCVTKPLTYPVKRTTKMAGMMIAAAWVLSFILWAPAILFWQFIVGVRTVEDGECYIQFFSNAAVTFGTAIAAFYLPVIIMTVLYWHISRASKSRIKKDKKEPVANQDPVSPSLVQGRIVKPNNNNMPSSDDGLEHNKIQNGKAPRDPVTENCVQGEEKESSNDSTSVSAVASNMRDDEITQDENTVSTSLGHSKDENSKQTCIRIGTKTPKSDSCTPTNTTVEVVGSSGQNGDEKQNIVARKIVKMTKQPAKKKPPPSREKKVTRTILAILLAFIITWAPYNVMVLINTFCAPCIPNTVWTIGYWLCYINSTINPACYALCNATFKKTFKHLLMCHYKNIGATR
Procedure, shortened: (§1)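 Muscarinic receptor binding by a method described elsewhere; values are the mean of duplicates (SEM < 15%), each determination performed at least twice. Selectivity expressed as the ratio of M1 or M3 to M2 binding.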

[4] = biological target: T1, Muscarinic acetylcholine receptor M2; assay: Antagonistic activity against Muscarinic acetylcholine receptor M2; assay type: functional; procedure, shortened: as §1
[5] = biological target: Muscarinic acetylcholine receptors; M2 & M3 (Homo sapiens) (UniProt P20309+P08172); assay: Selectivity ratio of M3 muscarinic receptor to that of M2 muscarinic receptor; assay type: protein assay; procedure, shortened: as §1
[6] = biological target: Muscarinic acetylcholine receptors; M1 & M2 (Homo sapiens) (UniProt P11229+P08172); assay: Selectivity ratio of M1 muscarinic receptor to that of M2 muscarinic receptor; assay type: protein assay; procedure, shortened: as §1
Muscarinic acetylcholine receptors; M1 & M2 (Homo sapiens), sequence (P11229 whole entry, looked up, one chain of several): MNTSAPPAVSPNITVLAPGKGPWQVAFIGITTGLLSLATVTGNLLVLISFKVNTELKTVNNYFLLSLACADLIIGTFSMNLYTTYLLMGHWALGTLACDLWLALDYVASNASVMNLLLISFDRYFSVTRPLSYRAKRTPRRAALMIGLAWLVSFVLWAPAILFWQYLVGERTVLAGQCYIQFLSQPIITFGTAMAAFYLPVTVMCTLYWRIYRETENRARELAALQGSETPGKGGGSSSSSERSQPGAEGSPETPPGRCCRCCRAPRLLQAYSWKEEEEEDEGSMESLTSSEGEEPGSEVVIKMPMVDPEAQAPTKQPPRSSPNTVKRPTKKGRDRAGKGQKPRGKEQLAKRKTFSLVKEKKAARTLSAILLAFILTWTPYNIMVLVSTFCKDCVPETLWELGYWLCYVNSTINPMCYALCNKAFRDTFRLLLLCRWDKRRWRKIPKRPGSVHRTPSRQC

Muscarinic acetylcholine receptors; M2 & M3 (Homo sapiens), sequence (P20309 whole entry, looked up, one chain of several): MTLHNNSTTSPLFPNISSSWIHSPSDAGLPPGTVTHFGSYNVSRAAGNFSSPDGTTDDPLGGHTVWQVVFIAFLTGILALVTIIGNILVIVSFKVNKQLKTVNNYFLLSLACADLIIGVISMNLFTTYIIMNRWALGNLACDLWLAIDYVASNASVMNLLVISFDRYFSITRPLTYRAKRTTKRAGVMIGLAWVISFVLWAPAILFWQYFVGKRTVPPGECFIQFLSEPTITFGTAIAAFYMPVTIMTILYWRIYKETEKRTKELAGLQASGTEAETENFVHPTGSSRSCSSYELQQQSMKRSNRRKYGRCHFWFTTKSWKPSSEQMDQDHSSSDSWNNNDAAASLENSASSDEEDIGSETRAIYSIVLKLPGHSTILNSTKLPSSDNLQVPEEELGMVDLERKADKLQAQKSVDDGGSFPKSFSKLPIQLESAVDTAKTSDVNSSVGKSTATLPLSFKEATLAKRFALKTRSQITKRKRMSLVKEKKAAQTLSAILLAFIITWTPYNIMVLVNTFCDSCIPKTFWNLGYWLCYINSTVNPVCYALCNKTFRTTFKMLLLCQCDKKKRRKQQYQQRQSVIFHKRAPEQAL

What does the source list for `COc1ccc(S(=O)(=O)c2ccc(C3(C4CCN(C5CCN(C(=O)c6cccc7c(Br)cccc67)CC5)CC4)OCCO3)cc2)cc1`?
AUC at 6 h [1]: 702 ng·h/mL; MD [2]: 125%; Ki [3]: 0.51 nM

For `COc1ccc(S(=O)(=O)c2ccc(C3(C4CCN(C5CCN(C(=O)c6cccc7c(F)ccc(F)c67)CC5)CC4)OCCO3)cc2)cc1`, which MD [2] is on record?
Its MD is 120%.

What about the Ki [4] of the same molecule?
Its Ki is 0.29 nM.

Which MD [2] does the source give for `COc1ccc(S(=O)(=O)c2ccc(C3(C4CCN(C5CCN(C(=O)c6ccc(F)c7ccccc67)CC5)CC4)OCCO3)cc2)cc1` here?
Its MD is 180%.

And the Ki [3]?
The Ki was 0.51 nM.

Which Ki [4] does the source give for `COc1ccc(S(=O)(=O)c2ccc(C3(C4CCN(C5CCN(C(=O)c6cccc7cccc(F)c67)CC5)CC4)OCCO3)cc2)cc1` here?
Its Ki is 0.99 nM.

For `COc1ccc(S(=O)(=O)c2ccc(C3(C4CCN(C5CCN(C(=O)c6cccc7ccccc67)CC5)CC4)OCCO3)cc2)cc1`, which Ki [3] is on record?
The Ki was 0.14 nM.

With `CCCS(=O)(=O)N1CCC(N2CCC(C3(c4ccc(S(=O)(=O)c5ccc(OC)cc5)cc4)OCCO3)CC2)CC1` as the molecule, how does the Selectivity ratio [5] read?
Its Selectivity ratio is 25.3.

And the Selectivity ratio [6]?
Its Selectivity ratio is 18.3.

And the Ki [4]?
The Ki was 33.3 nM.

For `COc1ccc(S(=O)(=O)c2ccc(C3(C4CCN(C5CCN(C(=O)c6cccc7cc(Cl)ccc67)CC5)CC4)OCCO3)cc2)cc1`, which Ki [3] is on record?
The Ki was 1.4 nM.

Which AUC at 6 h [1] does the source give for `COc1ccc(S(=O)(=O)c2ccc(C3(C4CCN(C5CCN(C(=O)c6cccc7c(F)cc(F)cc67)CC5)CC4)OCCO3)cc2)cc1` here?
The AUC at 6 h was 367 ng·h/mL.

What about the MD [2] of the same molecule?
Its MD is 133%.

And the Ki [4]?
The Ki was 0.23 nM.

Which Ki [3] does the source give for `COc1ccc(S(=O)(=O)c2ccc(C3(C4CCN(C5CCN(C(=O)c6cccc7ccc(F)cc67)CC5)CC4)OCCO3)cc2)cc1` here?
The Ki was 1.2 nM.

With `CCCS(=O)(=O)N1CCC(N2CCC(C3(c4ccc(S(=O)(=O)c5ccc6c(c5)OCO6)cc4)OCCO3)CC2)CC1` as the molecule, how does the Selectivity ratio [5] read?
The Selectivity ratio was 93.

What about the Selectivity ratio [6] of the same molecule?
The Selectivity ratio was 102.

With `COc1ccc(S(=O)(=O)c2ccc(C3(C4CCN(C5CCN(C(=O)c6cccc7cc(F)ccc67)CC5)CC4)OCCO3)cc2)cc1` as the molecule, how does the Ki [3] read?
The Ki was 0.81 nM.

Which results are given for `COc1ccc(S(=O)(=O)c2ccc(C3(C4CCN(C5CCN(C(=O)c6cccc7c(F)cccc67)CC5)CC4)OCCO3)cc2)cc1`?
AUC at 6 h [1]: 130 ng·h/mL; MD [2]: 140%; Ki [3]: 0.2 nM
